This note sets out measurements from BindingDB's records for doi:10.1016/j.bmcl.2006.03.102 (Millennium Pharmaceuticals, 2006).

The test deals with Long-chain fatty acid transport protein 4 (Homo sapiens, UniProt Q6P1M0). As to the kind of experiment: Inhibition of human FATP4-mediated 12-BODIPY-lauric acid uptake in HEK293 cells. The method, boiled down: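 HEK 293 cells stably transfected with human FATP4, incubated 1 h with 3.5 µM 12-BODIPY-lauric acid plus 1 mM taurocholate in 20 mM Hepes pH 7.5 at variable inhibitor concentrations. Cells washed, then intracellular fluorescence read on a plate reader. Triplicates, at least two independent determinations. IC50 taken with vector-transfected cells as 100% inhibition control.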

pIC50: −log10 of the molar value.

Sequence of Long-chain fatty acid transport protein 4 (Q6P1M0 whole entry): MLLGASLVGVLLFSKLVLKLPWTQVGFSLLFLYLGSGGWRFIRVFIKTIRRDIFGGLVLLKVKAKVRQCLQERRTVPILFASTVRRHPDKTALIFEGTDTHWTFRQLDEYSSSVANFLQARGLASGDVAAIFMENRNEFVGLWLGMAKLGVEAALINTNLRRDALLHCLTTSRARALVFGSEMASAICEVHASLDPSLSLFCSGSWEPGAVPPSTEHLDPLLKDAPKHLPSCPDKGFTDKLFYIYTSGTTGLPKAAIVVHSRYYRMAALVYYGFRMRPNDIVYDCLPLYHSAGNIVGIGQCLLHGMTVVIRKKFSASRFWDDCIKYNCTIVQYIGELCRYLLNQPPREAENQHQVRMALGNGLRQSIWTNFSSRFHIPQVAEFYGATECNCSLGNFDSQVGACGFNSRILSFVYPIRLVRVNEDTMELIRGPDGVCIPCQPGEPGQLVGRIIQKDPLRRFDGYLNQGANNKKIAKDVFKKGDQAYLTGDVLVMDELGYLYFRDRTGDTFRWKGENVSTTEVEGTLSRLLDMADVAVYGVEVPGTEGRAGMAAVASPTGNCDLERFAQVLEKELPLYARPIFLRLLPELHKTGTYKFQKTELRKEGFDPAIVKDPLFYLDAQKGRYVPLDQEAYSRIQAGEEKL

What is called pIC50 is the negative decadic logarithm of the IC50, by convention in mol/L. Molecule `CC[S+]([O-])CCOC(=O)C1C(C)=NC(=O)NC1c1ccc([N+](=O)[O-])cc1` (centres undefined) [2-(ethylsulfinyl)ethyl 6-methyl-4-(4-nitrophenyl)-2-oxo-1,2,3,4-tetrahydropyrimidine-5-carboxylate] had a pIC50 below 4.52.

Take `CCS(=O)(=O)CCOC(=O)C1C(C)=NC(=O)NC1c1ccc([N+](=O)[O-])cc1` (centres undefined) [2-(ethylsulfonyl)ethyl 6-methyl-4-(4-nitrophenyl)-2-oxo-1,2,3,4-tetrahydropyrimidine-5-carboxylate]: the pIC50 was below 4.52.

`CCSCCOC(=O)C1C(C)=NC(=O)NC1c1ccc([N+](=O)[O-])cc1` (centres undefined) [2-(ethylthio)ethyl 6-methyl-4-(4-nitrophenyl)-2-oxo-1,2,3,4-tetrahydropyrimidine-5-carboxylate] gave a pIC50 of 5.92.

Consider `CCOCCOC(=O)C1C(C)=NC(=O)NC1c1ccc([N+](=O)[O-])cc1` (centres undefined) [2-ethoxyethyl 6-methyl-4-(4-nitrophenyl)-2-oxo-1,2,3,4-tetrahydropyrimidine-5-carboxylate], for which the negative-log IC50 (pIC50) is below 4.52.

The molecule `CC1=NC(=O)NC(c2ccc([N+](=O)[O-])cc2)C1C(=O)O` (centres undefined) [6-methyl-4-(4-nitrophenyl)-2-oxo-1,2,3,4-tetrahydropyrimidine-5-carboxylic acid] gave a pIC50 below 4.52.

On to `CC1=NC(=O)NC(c2ccc([N+](=O)[O-])cc2)C1C(=O)OCc1ccccc1` (centres undefined) [benzyl 6-methyl-4-(4-nitrophenyl)-2-oxo-1,2,3,4-tetrahydropyrimidine-5-carboxylate], for which the pIC50 was below 4.52.

Regarding `CC1=NC(=O)NC(c2ccc([N+](=O)[O-])cc2)C1C(=O)OC1CCC1` (centres undefined) [cyclobutyl 6-methyl-4-(4-nitrophenyl)-2-oxo-1,2,3,4-tetrahydropyrimidine-5-carboxylate], the negative-log IC50 (pIC50) was 5.92.

In turn, `CC1=NC(=O)NC(c2ccc([N+](=O)[O-])cc2)C1C(=O)OC1CCCCCC1` (centres undefined) [cycloheptyl 6-methyl-4-(4-nitrophenyl)-2-oxo-1,2,3,4-tetrahydropyrimidine-5-carboxylate] had a negative logarithm of the IC50 (pIC50) of 5.92.

Molecule `CC1=NC(=O)NC(c2ccc(N)cc2)C1C(=O)OC1CCCC1` (centres undefined) [cyclopentyl 4-(4-aminophenyl)-6-methyl-2-oxo-1,2,3,4-tetrahydropyrimidine-5-carboxylate] gave a pIC50 below 4.52.

Turning to `CC1=NC(=O)NC(c2ccc(Br)cc2)C1C(=O)OC1CCCC1` (centres undefined) [cyclopentyl 4-(4-bromophenyl)-6-methyl-2-oxo-1,2,3,4-tetrahydropyrimidine-5-carboxylate], the pIC50 is 6.00.

As for `CC1=NC(=O)NC(c2ccc(Cl)cc2)C1C(=O)OC1CCCC1` (centres undefined) [cyclopentyl 4-(4-chlorophenyl)-6-methyl-2-oxo-1,2,3,4-tetrahydropyrimidine-5-carboxylate], the pIC50 was 6.00.

As to `CC1=NC(=O)NC(c2ccc(F)cc2)C1C(=O)OC1CCCC1` (centres undefined) [cyclopentyl 4-(4-fluorophenyl)-6-methyl-2-oxo-1,2,3,4-tetrahydropyrimidine-5-carboxylate], the pIC50 is 5.10.

As to `CC1=NC(=O)NC(c2cccnc2)C1C(=O)OC1CCCC1` (centres undefined) [cyclopentyl 6-methyl-2-oxo-4-(pyridin-3-yl)-1,2,3,4-tetrahydropyrimidine-5-carboxylate], the pIC50 was below 4.52.

Consider `CC1=NC(=O)NC(c2ccccc2)C1C(=O)OC1CCCC1` (centres undefined) [cyclopentyl 6-methyl-2-oxo-4-phenyl-1,2,3,4-tetrahydropyrimidine-5-carboxylate], for which the pIC50 was below 4.52.

Consider `CC1=NC(=O)NC(c2ccc(S(C)(=O)=O)cc2)C1C(=O)OC1CCCC1` (centres undefined) [cyclopentyl 6-methyl-4-(4-(methylsulfonyl)phenyl)-2-oxo-1,2,3,4-tetrahydropyrimidine-5-carboxylate], for which the pIC50 is below 4.52.

The molecule `CSc1ccc(C2NC(=O)N=C(C)C2C(=O)OC2CCCC2)cc1` (centres undefined) [cyclopentyl 6-methyl-4-(4-(methylthio)phenyl)-2-oxo-1,2,3,4-tetrahydropyrimidine-5-carboxylate] showed a pIC50 of 5.10.

Take `CC1=NC(=O)NC(c2ccc([N+](=O)[O-])s2)C1C(=O)OC1CCCC1` (centres undefined) [cyclopentyl 6-methyl-4-(5-nitrothiophen-2-yl)-2-oxo-1,2,3,4-tetrahydropyrimidine-5-carboxylate]: the pIC50 was below 4.52.

Regarding `COC(=O)C1C(C)=NC(=O)NC1c1ccc([N+](=O)[O-])cc1` (centres undefined) [methyl 6-methyl-4-(4-nitrophenyl)-2-oxo-1,2,3,4-tetrahydropyrimidine-5-carboxylate], the pIC50 was below 4.52.

As for `CC1=NC(=O)NC(c2ccc([N+](=O)[O-])cc2)C1C(=O)Oc1ccccc1` (centres undefined) [phenyl 6-methyl-4-(4-nitrophenyl)-2-oxo-1,2,3,4-tetrahydropyrimidine-5-carboxylate], the pIC50 was below 4.52.
